Experimental data from ChEMBL document CHEMBL4219167, “Disulfiram-based disulfides as narrow-spectrum antibacterial agents” (Bioorg Med Chem Lett, 2018).
Converted amounts (≈) assume the structure as drawn.

Key:
Staphylococcus aureus [1] = test: Antibacterial activity against vancomycin-resistant Staphylococcus aureus HIP14300 after 20 hrs by broth microdilution assay; assay type: functional; details: HIP14300, 20 h
[2] = test system: Staphylococcus epidermidis; test: Antibacterial activity against vancomycin-intermediate resistant Staphylococcus epidermidis NRS6 after 20 hrs by broth microdilution assay; assay type: functional; details: NRS6, 20 h
Streptococcus agalactiae = test: Antibacterial activity against Streptococcus agalactiae SGBS005 after 20 hrs by broth microdilution assay; assay type: functional; details: SGBS005, 20 h
Staphylococcus aureus [3] = test: Antibacterial activity against methicillin-resistant Staphylococcus aureus COL after 20 hrs by broth microdilution assay; assay type: functional
Staphylococcus aureus [4] = test: Antibacterial activity against vancomycin-intermediate resistant Staphylococcus aureus AR-217 after 20 hrs by broth microdilution assay; assay type: functional; details: AR-217, 20 h
Streptococcus pyogenes = test: Antibacterial activity against Streptococcus pyogenes H293 after 20 hrs by broth microdilution assay; assay type: functional; details: H293, 20 h
Streptococcus pneumoniae = test: Antibacterial activity against Streptococcus pneumoniae TCH8431 after 20 hrs by broth microdilution assay; assay type: functional; details: TCH8431, 20 h
Enterococcus faecium = test: Antibacterial activity against vancomycin-resistant Enterococcus faecium ATCC 700221 after 20 hrs by broth microdilution assay; assay type: functional; details: ATCC 700221, 20 h
Outline: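 Brain heart infusion broth at 37°C; E. faecium under 5% CO2. Cells at 0.5 McFarland are diluted 1:100 and exposed to serial dilutions (DMSO stocks 1 mM or 1 mg/mL; controls in water).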

Corynebacterium striatum = test: Antibacterial activity against Corynebacterium striatum FS-1 after 20 hrs by broth microdilution assay; assay type: functional; details: FS-1, 20 h
Burkholderia multivorans = test: Antibacterial activity against Burkholderia multivorans CF2 after 20 hrs by broth microdilution assay; assay type: functional; details: CF2, 20 h
Outline: (§1)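 Medium is tryptic soy broth, 37°C. Overnight culture is adjusted to 0.5 McFarland, diluted 1:100 and exposed to serial dilutions (test agents from 1 mM or 1 mg/mL DMSO stocks; control antibiotics in water). Incubation lasts 20 h. MIC is the lowest concentration with no visible growth.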

Proteus mirabilis = test: Antibacterial activity against Proteus mirabilis HM-752 after 20 hrs by broth microdilution assay; assay type: functional; details: HM-752, 20 h; outline: as §1
[5] = test system: Yersinia pseudotuberculosis; test: Antibacterial activity against Yersinia pseudotuberculosis P61 after 20 hrs by broth microdilution assay; assay type: functional; details: P61, 20 h
Outline: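 Yersinia cultured in tryptic soy broth at 28°C. A 0.5 McFarland suspension diluted 1:100 receives serial dilutions of agents from 1 mM or 1 mg/mL DMSO stocks; control antibiotics are in water.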

Rhodococcus erythropolis = test: Antibacterial activity against Rhodococcus erythropolis SK121 after 20 hrs by broth microdilution assay; assay type: functional; details: SK121, 20 h
Outline: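 R. erythropolis grown in brain heart infusion broth at 30°C. A 0.5 McFarland suspension diluted 1:100 is treated with serial dilutions from 1 mM or 1 mg/mL DMSO stocks; control antibiotics are in water.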

Vibrio cholerae = test: Antibacterial activity against Vibrio cholerae TS D4 after 20 hrs by Todd Hewitt broth broth microdilution method; assay type: functional; details: TS D4, 20 h
Acinetobacter baumannii = test: Antibacterial activity against Acinetobacter baumannii AB5075 after 20 hrs by broth microdilution assay; assay type: functional; details: AB5075, 20 h
Francisella tularensis = test: Antibacterial activity against Francisella tularensis Utah 112 after 20 hrs by broth microdilution assay; assay type: functional; details: Utah 112, 20 h
Citrobacter freundii = test: Antibacterial activity against Citrobacter freundii 4_7_47CFAA after 20 hrs by broth microdilution assay; assay type: functional
Outline: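 Brucella broth, 37°C, 5% CO2. Inoculum is 0.5 McFarland diluted 1:100, with serial drug dilutions from DMSO stocks (1 mM or 1 mg/mL) and control antibiotics in water.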

Yersinia pestis [6] = test: Antibacterial activity against Yersinia pestis Kim D2 after 20 hrs by broth microdilution assay; assay type: functional; details: Kim D2, 20 h
Salmonella typhi = test: Antibacterial activity against Salmonella typhi Ty2 after 20 hrs by Todd Hewitt broth broth microdilution method; assay type: functional, Salmonella enterica subsp. enterica serovar Typhi str. Ty2; details: Salmonella enterica
Yersinia pestis [7] = test: Antibacterial activity against Yersinia pestis Kuma D7 after 20 hrs by broth microdilution assay; assay type: functional; details: Kuma D7, 20 h
Escherichia coli = test: Antibacterial activity against Escherichia coli DC10B after 20 hrs by broth microdilution assay; assay type: functional; outline: as §1

SMILES	MIC (Staphylococcus aureus [1])	MIC [2]	MIC (Streptococcus agalactiae)	MIC (Staphylococcus aureus [3])	MIC (Staphylococcus aureus [4])	MIC (Streptococcus pyogenes)	MIC (Streptococcus pneumoniae)	MIC (Enterococcus faecium)	also measured
CCSSC(=S)N(CC)CC	16 µM (≈ 3.35 µg/mL)	32 µM (≈ 6.7 µg/mL)	> 32 µM	16 µM (≈ 3.35 µg/mL)	8 µM (≈ 1.68 µg/mL)	32 µM (≈ 6.7 µg/mL)	> 32 µM	> 32 µM	
CCN(CC)C(=S)SSc1ccccc1	16 µM (≈ 4.12 µg/mL)	16 µM (≈ 4.12 µg/mL)	> 32 µM	32 µM (≈ 8.24 µg/mL)	16 µM (≈ 4.12 µg/mL)	> 32 µM	> 32 µM	> 32 µM	
CCN(CC)C(=S)SSCC(C)C	> 32 µM	> 32 µM	> 32 µM	> 32 µM	> 32 µM	32 µM (≈ 7.6 µg/mL)	> 32 µM	> 32 µM	
CCN(CC)C(=S)SSC1CCCC1	32 µM (≈ 7.98 µg/mL)	32 µM (≈ 7.98 µg/mL)	> 32 µM	32 µM (≈ 7.98 µg/mL)	16 µM (≈ 3.99 µg/mL)	32 µM (≈ 7.98 µg/mL)	> 32 µM	> 32 µM	
CCCCCCCCCCSSC(=S)N(CC)CC	32 µM (≈ 10.3 µg/mL)	16 µM (≈ 5.15 µg/mL)	16 µM (≈ 5.15 µg/mL)	16 µM (≈ 5.15 µg/mL)	16 µM (≈ 5.15 µg/mL)	4 µM (≈ 1.29 µg/mL)	4 µM (≈ 1.29 µg/mL)	16 µM (≈ 5.15 µg/mL)	
CCCCSSC(=S)N(CC)CC [BUTYL DIETHYLCARBAMO(DITHIOPEROXO)THIOATE]	16 µM (≈ 3.8 µg/mL)	32 µM (≈ 7.6 µg/mL)	> 32 µM	16 µM (≈ 3.8 µg/mL)	16 µM (≈ 3.8 µg/mL)	32 µM (≈ 7.6 µg/mL)	> 32 µM	> 32 µM	
O=C(O)c1cn(C2CC2)c2cc(N3CCNCC3)c(F)cc2c1=O [CIPROFLOXACIN]									MIC (Corynebacterium striatum): > 32 µM; MIC (Burkholderia multivorans): 8 µM (≈ 2.65 µg/mL); MIC (Proteus mirabilis): ≤ 0.5 µM; MIC [5]: ≤ 0.5 µM; MIC (Rhodococcus erythropolis): ≤ 0.5 µM; MIC (Vibrio cholerae): ≤ 0.5 µM; MIC (Acinetobacter baumannii): ≤ 0.5 µM; MIC (Francisella tularensis): ≤ 0.5 µM; MIC (Citrobacter freundii): ≤ 0.5 µM; MIC (Yersinia pestis [6]): ≤ 0.5 µM; MIC (Salmonella typhi): ≤ 0.5 µM; MIC (Yersinia pestis [7]): ≤ 0.5 µM; MIC (Escherichia coli): ≤ 0.5 µM
CCN(CC)C(=S)SSC1CCCCC1 [CYCLOHEXYL DIETHYLCARBAMO(DITHIOPEROXO)THIOATE]	32 µM (≈ 8.43 µg/mL)	32 µM (≈ 8.43 µg/mL)	> 32 µM	32 µM (≈ 8.43 µg/mL)	16 µM (≈ 4.22 µg/mL)	16 µM (≈ 4.22 µg/mL)	> 32 µM	> 32 µM	
CCN(CC)C(=S)SSC(C)C [ISOPROPYL DIETHYLCARBAMO(DITHIOPEROXO)THIOATE]	> 32 µM	> 32 µM	> 32 µM	> 32 µM	32 µM (≈ 7.15 µg/mL)	32 µM (≈ 7.15 µg/mL)	> 32 µM	> 32 µM	
